Results as given in ChEMBL document CHEMBL2163238, “Design, synthesis, and biological evaluation of N-alkylated deoxynojirimycin (DNJ) derivatives for the treatment of dengue virus infection” (J Med Chem, 2012).
Values after ≈ are worked out from the molar mass of the structure shown. Active and inactive are the calls of the source. The rule behind the calls is not given here.

Tests used:
CYP2C9 = CYP2C9 (Homo sapiens, UniProt P11712); assay: Inhibition of human CYP2C9 at 10 uM; assay type: ADME
Sequence of CYP2C9 (P11712 whole entry, canonical isoform): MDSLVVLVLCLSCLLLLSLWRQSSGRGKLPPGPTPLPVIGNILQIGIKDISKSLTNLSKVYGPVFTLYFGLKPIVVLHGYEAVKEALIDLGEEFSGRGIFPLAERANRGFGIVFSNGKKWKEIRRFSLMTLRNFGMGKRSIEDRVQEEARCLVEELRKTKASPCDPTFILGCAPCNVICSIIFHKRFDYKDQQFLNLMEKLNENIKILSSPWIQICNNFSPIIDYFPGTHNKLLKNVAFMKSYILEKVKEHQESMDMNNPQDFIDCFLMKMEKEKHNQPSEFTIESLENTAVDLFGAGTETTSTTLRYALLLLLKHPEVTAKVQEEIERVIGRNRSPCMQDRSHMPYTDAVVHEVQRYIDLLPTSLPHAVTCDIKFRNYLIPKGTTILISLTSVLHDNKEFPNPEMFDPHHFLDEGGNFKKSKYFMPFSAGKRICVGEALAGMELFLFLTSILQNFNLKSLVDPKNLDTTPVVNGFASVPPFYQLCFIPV
Procedure, shortened: (§1)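 Inhibition of CYP isoforms by compounds tested at 10 μM, given as percent inhibition; contract in vitro ADME panel.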

in vivo = settings: Sprague-Dawley, rat, po, 25 mg/kg
CYP3A4 [1] = target: T1, CYP3A4 (Homo sapiens, UniProt P08684); assay: Inhibition of human CYP3A4 using midazolam as substrate at 10 uM; assay type: ADME; settings: probe midazolam
T1 sequence (P08684 whole entry, canonical isoform): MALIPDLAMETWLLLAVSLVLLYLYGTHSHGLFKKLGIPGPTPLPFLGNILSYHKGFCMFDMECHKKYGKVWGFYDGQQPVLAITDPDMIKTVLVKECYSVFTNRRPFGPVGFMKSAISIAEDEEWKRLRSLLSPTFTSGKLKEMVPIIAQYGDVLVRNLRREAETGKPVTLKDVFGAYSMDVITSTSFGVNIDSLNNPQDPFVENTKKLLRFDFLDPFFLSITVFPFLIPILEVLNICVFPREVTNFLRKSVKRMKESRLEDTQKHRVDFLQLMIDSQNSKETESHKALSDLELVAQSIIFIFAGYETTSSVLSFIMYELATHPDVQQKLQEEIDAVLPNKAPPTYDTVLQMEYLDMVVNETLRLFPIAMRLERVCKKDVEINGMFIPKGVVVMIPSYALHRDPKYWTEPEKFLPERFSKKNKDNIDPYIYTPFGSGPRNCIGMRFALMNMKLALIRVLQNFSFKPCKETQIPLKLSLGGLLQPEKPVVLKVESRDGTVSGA
Procedure, shortened: (§2)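 Inhibition of CYP isoforms with compound at 10 μM, reported as % inhibition. CYP3A4 run with midazolam or testosterone as substrate.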

[2] = Cytotoxicity against human Huh7.5 cells assessed as cell viability by DRAQ5 and Sapphire 700 staining; settings: huh-7
[3] = Aqueous solubility in PBS at pH 7.4; assay type: physicochemical; settings: buffer
[4] = Cytotoxicity against BHK cells assessed as cell viability by MTT assay; assay type: cell-based, Mesocricetus auratus; settings: hamster
[5] = Metabolic stability in rat liver microsomes at 60 mins; assay type: ADME, Microsome; settings: read-out: Stability
MDBK = assay: Competitive inhibition of endoplasmic reticulum-resident alpha-glucosidase in MDBK cells infected with 1 MOI BVDV assessed as decrease in viral E2 protein mobility at 0.8 to 100 uM after 24 hrs by Western blotting; assay type: cell-based; settings: Bos taurus
Procedure, shortened: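 MDBK cells infected with BVDV at MOI 1 for 1 h, then compounds at 0.8, 4.0, 20 and 100 μM. Cells lysed in Laemmli buffer, run on 12% polyacrylamide gel and transferred to nitrocellulose. BVDV E2 mobility probed with monoclonal WB166 and β-actin detected in parallel. IR-dye secondary antibody, Odyssey imaging.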

[6] = Plasma protein binding in mouse plasma; assay type: ADME, cell-free; settings: read-out: PPB (converted)
Procedure, shortened: (§3)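 Binding of compound to human, rat or mouse plasma protein, reported as % bound.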

CYP3A4 [7] = target: T1, CYP3A4; assay: Inhibition of human CYP3A4 using testosterone as substrate at 10 uM; assay type: ADME; settings: probe testosterone; procedure, shortened: as §2
CYP2C19 = CYP2C19 (Homo sapiens, UniProt P33261); assay: Inhibition of human CYP2C19 at 10 uM; assay type: ADME; procedure, shortened: as §2
Sequence of CYP2C19 (P33261 whole entry): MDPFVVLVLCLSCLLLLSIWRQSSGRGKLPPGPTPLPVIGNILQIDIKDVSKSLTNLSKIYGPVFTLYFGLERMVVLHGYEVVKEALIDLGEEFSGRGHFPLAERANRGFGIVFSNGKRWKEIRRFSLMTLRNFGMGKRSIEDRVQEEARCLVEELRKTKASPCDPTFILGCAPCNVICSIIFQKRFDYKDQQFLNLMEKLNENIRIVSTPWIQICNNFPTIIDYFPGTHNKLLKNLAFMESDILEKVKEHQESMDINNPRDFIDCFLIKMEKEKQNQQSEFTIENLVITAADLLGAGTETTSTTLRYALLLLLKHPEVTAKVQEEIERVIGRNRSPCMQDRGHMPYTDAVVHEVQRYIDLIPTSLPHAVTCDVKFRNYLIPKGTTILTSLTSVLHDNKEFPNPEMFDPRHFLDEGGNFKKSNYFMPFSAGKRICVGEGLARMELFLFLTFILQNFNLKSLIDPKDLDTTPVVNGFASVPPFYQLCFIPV

Rattus norvegicus [8] = assay: Acute toxicity in Sprague-Dawley rat assessed as occurrence of soft feces at 50 to 100 mg/kg, po measured at 1 to 2 days; assay type: organism-based; design: route oral; settings: in vivo
Procedure, shortened: (§4)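 Single oral dose (25, 50, 100 or 200 mg/kg, or vehicle) given to 10-week-old male rats, 2 per group. Compound dissolved at 20 mM in PBS with 10% Solutol HS15, shaken 6 h at 37 °C. Animals observed 7 days for clinical signs, body weight and food consumption, then sacrificed on day 8.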

[9] = Antiviral activity against 1 MOI BVDV NADL infected in MDBK cells assessed as reduction in viral titer after 22 hrs; assay type: functional, cell-based, Bovine viral diarrhea virus 1-NADL; settings: Bovine viral diarrhea virus isolates and strains, MDBK, 22 h
Procedure, shortened: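 MDBK cells (2×10^5) infected 24 h after seeding with BVDV NADL at MOI 1, with 1 h adsorption at 37 °C. Washed, then compounds at 0.1–100 μM. Media harvested 22 h post-infection and plaque-titrated on MDBK under 1% methylcellulose for 3 days. Plaques counted directly or after neutral red staining. EC50 from dose–response curves, mean of 3 independent experiments.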

[10] = Plasma protein binding in human plasma; assay type: ADME, cell-free; settings: read-out: PPB (converted); procedure, shortened: as §3
[11] = Metabolic stability in mouse liver microsomes at 60 mins; assay type: ADME, Microsome; settings: read-out: Stability
dengue virus type 2 = assay: Antiviral activity against 0.01 MOI DENV-2 NGC infected in BHK cells assessed as reduction in viral titer after 48 hrs; assay type: functional, organism-based
Procedure, shortened: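 BHK cells infected with DENV-2 New Guinea C at MOI 0.01 for 1 h. Inoculum removed, then compounds at 0.1–100 μM for 48 h at 37 °C. Supernatants titrated on Vero monolayers as 10-fold dilutions under 0.5% methylcellulose for 3–5 days. Foci detected by 4G2 immunostaining or crystal violet plaques. EC50 from dose–response curves, mean of 3 independent experiments.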

Rattus norvegicus [12] = assay: Acute toxicity in Sprague-Dawley rat assessed as mortality at 25 to 200 mg/kg, po after 7 days; assay type: organism-based; design: dose 25-200 mg/kg, route oral; settings: in vivo, 168 h
[13] = Metabolic stability in human liver microsomes at 60 mins; assay type: ADME, Microsome; settings: read-out: Stability
CYP2D6 = CYP2D6 (Homo sapiens, UniProt P10635); assay: Inhibition of human CYP2D6 at 10 uM; assay type: ADME; procedure, shortened: as §1
Sequence of CYP2D6 (P10635 whole entry): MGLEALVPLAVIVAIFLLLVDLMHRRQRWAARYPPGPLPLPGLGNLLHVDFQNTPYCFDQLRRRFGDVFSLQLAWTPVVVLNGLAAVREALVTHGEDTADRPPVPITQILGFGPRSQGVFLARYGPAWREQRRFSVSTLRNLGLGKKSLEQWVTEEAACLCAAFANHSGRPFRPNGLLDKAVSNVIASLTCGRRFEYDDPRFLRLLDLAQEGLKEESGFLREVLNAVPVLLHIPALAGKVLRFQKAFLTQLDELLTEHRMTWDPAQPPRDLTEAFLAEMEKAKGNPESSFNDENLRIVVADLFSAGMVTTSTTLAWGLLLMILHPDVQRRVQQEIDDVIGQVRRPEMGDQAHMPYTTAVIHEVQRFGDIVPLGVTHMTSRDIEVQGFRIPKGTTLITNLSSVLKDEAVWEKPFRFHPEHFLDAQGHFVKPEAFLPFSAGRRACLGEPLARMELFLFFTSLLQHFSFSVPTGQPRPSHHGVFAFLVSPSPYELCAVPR

Rattus norvegicus [14] = assay: Acute toxicity in Sprague-Dawley rat assessed as body weight loss at 25 to 200 mg/kg, po after 7 days; assay type: organism-based; design: dose 25-200 mg/kg, route oral; settings: in vivo, 168 h; procedure, shortened: as §4
Rattus norvegicus [15] = assay: Volume of distribution in Sprague-Dawley rat at 25 mg/kg, po; assay type: ADME, organism-based; design: dose 25 mg/kg, route oral; settings: in vivo
[16] = Plasma half life in Sprague-Dawley rat at 5 mg/kg, iv; assay type: ADME, organism-based; design: dose 5 mg/kg, route intravenous
[17] = Aqueous solubility in PBS at pH 4; assay type: physicochemical; settings: buffer
Dengue virus = assay: Antiviral activity against 0.01 MOI DENV infected in human Huh7.5 cells assessed as reduction in viral […] protein level at 0.1 to 100 uM after 2 days by Western blotting; assay type: functional, organism-based; settings: Huh-7
CYP1A2 = target: T2, CYP1A2 (Homo sapiens, UniProt P05177); assay: Inhibition of human CYP1A2 at 10 uM; assay type: ADME; procedure, shortened: as §2
T2 sequence (P05177 whole entry): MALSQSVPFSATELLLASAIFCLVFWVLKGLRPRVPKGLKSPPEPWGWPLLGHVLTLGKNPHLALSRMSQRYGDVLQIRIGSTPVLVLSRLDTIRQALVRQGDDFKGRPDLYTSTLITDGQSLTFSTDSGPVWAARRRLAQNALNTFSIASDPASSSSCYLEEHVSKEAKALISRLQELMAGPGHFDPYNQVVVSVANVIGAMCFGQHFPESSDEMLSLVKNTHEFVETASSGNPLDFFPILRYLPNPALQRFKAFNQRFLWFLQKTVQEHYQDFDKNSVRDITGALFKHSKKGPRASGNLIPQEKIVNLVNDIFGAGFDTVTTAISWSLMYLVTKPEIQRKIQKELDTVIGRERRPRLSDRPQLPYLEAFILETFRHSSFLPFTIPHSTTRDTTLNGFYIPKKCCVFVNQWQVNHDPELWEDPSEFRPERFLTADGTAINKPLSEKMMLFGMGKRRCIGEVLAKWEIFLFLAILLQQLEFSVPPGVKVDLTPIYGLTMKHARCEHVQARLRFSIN

[18] = Volume of distribution in Sprague-Dawley rat at 5 mg/kg, iv; assay type: ADME, organism-based; design: dose 5 mg/kg, route intravenous; settings: in vivo
[19] = Plasma protein binding in rat plasma; assay type: ADME, cell-free; settings: read-out: PPB (converted); procedure, shortened: as §3
[20] = Cytotoxicity against MDBK cells assessed as cell viability by MTT assay; assay type: cell-based, Bos taurus; settings: cattle
Rattus norvegicus [21] = assay: Acute toxicity in Sprague-Dawley rat assessed as occurrence of diarrhea at 200 mg/kg, po measured at 1 to 2 days; assay type: organism-based; design: dose 200 mg/kg, route oral; settings: in vivo; procedure, shortened: as §4

## OC[C@@H]1[C@@H](O)[C@H](O)[C@@H](O)CN1CCCCCCOc1cc(F)ccc1F
CYP2C9
  inhibition at 10 µM: 7.1%
In vivo
  Tmax: 4.2 h
CYP3A4 [1]
  inhibition at 10 µM: 10.9%
[2]
  Activity: Non-toxic
[3]
  solubility: 292 µM (≈ 110 µg/mL)
[4]
  CC50: > 500 µM
[5]
  remaining at 1 h: 79%
MDBK
  inhibition: Active
[6]
  fraction unbound: 0.23
CYP3A4 [7]
  inhibition at 10 µM: -1.9%
CYP2C19
  inhibition at 10 µM: 1.6%
Rattus norvegicus [8]
  Activity: Toxic
[9]
  EC50: 0.5 µM
[10]
  fraction unbound: 0.26
[11]
  remaining at 1 h: 91%
Dengue virus type 2
  Activity: Dose-dependent effect
  EC50: 0.4 µM
Rattus norvegicus [12]
  Activity: Non-toxic
[13]
  remaining at 1 h: 91%
CYP2D6
  inhibition at 10 µM: 11.4%
Rattus norvegicus [14]
  Activity: Non-toxic
Rattus norvegicus [15]
  Vd: 17.2 L/kg
[16]
  half-life: 1.44 h
[17]
  solubility: 296 µM (≈ 111 µg/mL)
Dengue virus
  Activity: Active
CYP1A2
  inhibition at 10 µM: 24.4%
[18]
  Vd: 3.1 L/kg
[19]
  fraction unbound: 0.32
[20]
  CC50: > 500 µM
Rattus norvegicus [21]
  Activity: Toxic
